This is an account of results in PubChem BioAssay.

Active and inactive are the calls of the source.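 Rule for the calls, unless noted: active = viability at or below 10% of carrier control in both of two separate runs; inconclusive = viability at or below 10% in only one of the two runs; inactive = the rest.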

The nature of experiment [1]: Her2 expression decrease, cell viability multiplex – SKBR3 breast tumor cells, AlphaScreen, ATP viability, primary screen (AID 461;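 active = Her2 level under about 52% in both replicate screens, with viability over 70% of control, limit read from the data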;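 for Her2 level: lower value means less Her2 protein in the cells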;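 for viability: percent of carrier control wells set as 100% viability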). The note with it: SKBR3 Her2 protein level, 18-24 h, measured here: SKBR3 viability, ATP luminescence, at 10 µM. In general terms: In Alpha technology, singlet oxygen from a donor bead excites a nearby acceptor bead.
For experiment [2], the target named is Receptor tyrosine-protein kinase erbB-2 (Homo sapiens) (UniProt P04626). The experiment is described as above. The conditions noted are these: 18-24 h, at 10 µM, stronger effect = lower value.
Experiment [3] in a line: reduced viability of SK-BR-3 breast cancer cells – cell-based, 24 h, human, pilot screen (AID 572).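 Note: compound exposure lasted between 18 and 24 h rather than exactly 24 h; 100% = carrier-treated control wells.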 The note with it: SK-BR-3 viability, CellTiter-Glo luminescence, at 10 µM, stronger effect = lower value. Background: In ATP-based viability assays light output follows the ATP content of the culture.
A short description of experiment [4]: HUVEC growth inhibition – cell-based, human, primary screen (AID 575;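 active = viability at or below 30% in both replicate assays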;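 note: 100% = median of untreated cell wells with 0.1% DMSO on each plate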). The conditions noted are these: HUVEC proliferation, CellTiter-Glo luminescence, 72 h; at 10 µM; stronger effect = lower value. The method, boiled down: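 Timing: 72 h treatment at 37 °C; material: HUVEC primary cells; technique: CellTiter-Glo luminescence measuring cellular ATP; controls: vehicle and MePR control wells; measure: percent of median DMSO-control luminescence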

Experiment [5] in a line: H69AR cell proliferation blockers – human, duplicate replicates, primary screen (AID 580;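 active = viability at or under a set limit in both replicates, limit being median viability minus 3 SD, cut at about 48% in these data, passing the limit was not always enough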;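 note: 100% = mean luminescence of untreated wells and 0% = no signal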). The note with it: H69AR lung tumor cells viability, ATP luminescence, 72 h; at 10 µM; stronger effect = lower value.
Experiment [6] is described as follows: MRP1 drug-resistance reversers in H69AR cells – cell-based, doxorubicin co-treatment, pilot screen (AID 601;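 active = viability loss from added drug above about 55%, and viability with drug at most 40%, in both replicates, limit read from the data, passing the limit was not always enough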). The note with it: CellTiter-Glo, 72 h, at 10 µM; for differential viability (reversal): stronger effect = higher value.
Experiment [7] in a line: yeast transport mutant growth inhibition pilot in 384-well plates, post-Golgi transport modulator project (AID 636; in the data active = inhibition above about 31%). The note with it: absorbance 615 nm, about 18 h, stronger effect = higher value.
Experiment [8] is described as follows: growth suppression of yeast trafficking mutant, preliminary HTS, modulators of trafficking downstream of Golgi apparatus project, 1536-format plate, OD 615 nm (AID 637; in the data active = inhibition above about 30%). The conditions noted are these: yeast transport mutant growth, absorbance 615 nm, 18 h; stronger effect = higher value.
Where [9] appears, read: H69AR cells + 2 uM doxorubicin, measured here: viability with 2 uM doxorubicin, stronger effect = lower value.
Where [10] appears, read: H69AR cells, compound alone cytotoxicity.

Receptor tyrosine-protein kinase erbB-2 (Homo sapiens), sequence (P04626 whole entry, looked up): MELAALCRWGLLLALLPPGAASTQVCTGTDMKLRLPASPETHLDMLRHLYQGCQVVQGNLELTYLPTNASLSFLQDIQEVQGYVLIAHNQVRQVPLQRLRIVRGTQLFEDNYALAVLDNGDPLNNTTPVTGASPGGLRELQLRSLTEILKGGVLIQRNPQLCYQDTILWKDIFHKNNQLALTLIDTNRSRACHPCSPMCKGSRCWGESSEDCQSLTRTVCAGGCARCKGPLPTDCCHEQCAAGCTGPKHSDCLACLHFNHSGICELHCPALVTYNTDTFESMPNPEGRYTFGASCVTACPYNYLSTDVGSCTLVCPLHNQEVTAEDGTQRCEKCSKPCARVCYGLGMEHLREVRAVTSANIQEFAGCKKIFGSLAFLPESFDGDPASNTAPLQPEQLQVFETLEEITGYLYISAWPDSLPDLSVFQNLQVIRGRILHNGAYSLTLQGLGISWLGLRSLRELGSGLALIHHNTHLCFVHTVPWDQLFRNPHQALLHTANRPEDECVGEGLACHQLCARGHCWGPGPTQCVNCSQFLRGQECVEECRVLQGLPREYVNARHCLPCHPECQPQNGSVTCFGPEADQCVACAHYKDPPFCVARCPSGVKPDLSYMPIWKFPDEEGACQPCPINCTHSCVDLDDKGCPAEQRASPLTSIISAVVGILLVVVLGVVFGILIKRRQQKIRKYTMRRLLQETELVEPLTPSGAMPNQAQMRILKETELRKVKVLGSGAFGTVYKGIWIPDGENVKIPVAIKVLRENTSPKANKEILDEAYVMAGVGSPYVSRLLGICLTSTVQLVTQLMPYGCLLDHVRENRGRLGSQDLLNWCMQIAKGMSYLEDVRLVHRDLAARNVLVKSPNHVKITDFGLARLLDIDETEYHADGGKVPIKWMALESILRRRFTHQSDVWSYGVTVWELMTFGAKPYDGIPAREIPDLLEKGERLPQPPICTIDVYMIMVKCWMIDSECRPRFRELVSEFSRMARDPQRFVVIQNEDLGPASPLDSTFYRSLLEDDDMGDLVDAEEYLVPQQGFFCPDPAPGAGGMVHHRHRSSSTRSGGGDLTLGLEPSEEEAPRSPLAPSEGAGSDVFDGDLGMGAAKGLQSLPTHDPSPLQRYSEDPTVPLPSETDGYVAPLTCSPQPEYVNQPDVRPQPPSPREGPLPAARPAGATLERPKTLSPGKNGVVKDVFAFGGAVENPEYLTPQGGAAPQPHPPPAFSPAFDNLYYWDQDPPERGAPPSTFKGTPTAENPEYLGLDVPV

Take `CCOC(=O)c1cnc(-n2nc(C)cc2C)nc1Nc1cccc(C(C)=O)c1`: the viability (commonly a read-out of living cells in per cent, often relative to untreated cells) in experiment [1] was 87.5%; in experiment [3], 87.5% (inactive); in experiment [4], 95.7% (inactive); in experiment [5], 88% (inactive); in experiment [6] (setting [9]) it was 97.5%; in experiment [6] (setting [10]) it was 88%. Besides, the Her2 level in experiment [2] is 110% (inactive). Also, in experiment [6] (H69AR cells + 2 uM doxorubicin), the differential viability (reversal) is -9.45% (inactive). Besides, the figures for the inhibition in experiment [7] and in experiment [8] were 1.32% (inactive) and -4.35% (inactive), respectively.
For `Cc1ccc(C)c(OCC(O)CN2C(C)CCCC2C)c1` (stereo not given), the viability in experiment [1] was 70%; in experiment [3], 70% (inactive); in experiment [4], 96.2% (inactive); in experiment [5], 83.8% (inactive); in experiment [6] (setting [9]), 83.4%; in experiment [6] (setting [10]), 83.8%. The Her2 level in experiment [2] is 98% (inactive). Moreover, the differential viability (reversal) in experiment [6] (H69AR cells + 2 uM doxorubicin) was 0.415% (inactive). Further, the inhibition (in general, the relative decrease from the control value, in per cent) was -0.53% (inactive) in experiment [7] and -0.95% (inactive) in experiment [8].
In the case of `CCCCN(Cc1cc2cc(OC)ccc2[nH]c1=O)C(=O)COc1ccccc1`, the viability in experiment [1] was 73%; in experiment [3] it was 73% (inactive); in experiment [4], 108% (inactive); in experiment [5], 93.6% (inactive); in experiment [6] (setting [9]) it was 98.1%; in experiment [6] (setting [10]) it was 93.6%. The Her2 level in experiment [2] was 79% (inactive). Further, the differential viability (reversal) in experiment [6] (H69AR cells + 2 uM doxorubicin) was -4.48% (inactive). Moreover, the figures for the inhibition in experiment [7] and in experiment [8] were -0.13% (inactive) and 0.82% (inactive), respectively.
Take `O=C(CSc1nnc(-c2cccnc2)o1)Nc1ccccn1`: the viability in experiment [1] was 92.5%; in experiment [3] it was 92.5% (inactive); in experiment [4] it was 94% (inactive); in experiment [5] it was 94.4% (inactive); in experiment [6] (setting [9]) it was 86.5%; in experiment [6] (setting [10]), 94.4%. Besides, the Her2 level in experiment [2] was 102% (inactive). In experiment [6] (H69AR cells + 2 uM doxorubicin), the differential viability (reversal) is 7.92% (inactive). Also, the inhibition is 0.68% (inactive) in experiment [7] and 31.8% (active) in experiment [8].
In the case of `Cc1nc2cc(-n3ccc(=O)cc3)ccc2n1-c1ccccc1`, the viability in experiment [1] was 102%; in experiment [3], 102% (inactive); in experiment [4], 79.7% (inactive); in experiment [5], 90.5% (inactive); in experiment [6] (setting [9]) it was 77.1%; in experiment [6] (setting [10]), 90.5%. Besides, the Her2 level in experiment [2] is 93% (inactive). In addition, the differential viability (reversal) in experiment [6] (H69AR cells + 2 uM doxorubicin) was 13.4% (inactive). The inhibition is -2.93% (inactive) in experiment [7] and -3.49% (inactive) in experiment [8].
Take `NC(=O)C1(N2CCCCC2)CCN(C2CC(=O)N(Cc3cccs3)C2=O)CC1` (stereo not given): the viability in experiment [1] is 112%; in experiment [3], 112% (inactive); in experiment [4], 101% (inactive); in experiment [5] it was 98% (inactive); in experiment [6] (setting [9]), 91.3%; in experiment [6] (setting [10]) it was 98%. Further, the Her2 level in experiment [2] was 103% (inactive). The differential viability (reversal) in experiment [6] (H69AR cells + 2 uM doxorubicin) is 6.76% (inactive). Also, the figures for the inhibition in experiment [7] and in experiment [8] were -4.74% (inactive) and -0.48% (inactive), respectively.
Consider `COc1ccccc1NC(=O)C1=C(C)Nc2nnnn2C1c1ccccc1OC` (stereo not given), for which the viability in experiment [1] is 94%; in experiment [3] it was 94% (inactive); in experiment [4] it was 113% (inactive); in experiment [5], 98.9% (inactive); in experiment [6] (setting [9]), 88.5%; in experiment [6] (setting [10]), 98.9%. Besides, the Her2 level in experiment [2] was 76.5% (inactive). Besides, in experiment [6] (H69AR cells + 2 uM doxorubicin), the differential viability (reversal) is 10.4% (inactive). Further, the inhibition in experiment [7] is -4.16% (inactive); in experiment [8], -1.5% (inactive).
As to `O=C(NCc1cccnc1)c1ccc2c(c1)OCO2`, the viability in experiment [1] is 74%; in experiment [3], 74% (inactive); in experiment [4], 105% (inactive); in experiment [5], 89.7% (inactive); in experiment [6] (setting [9]), 107%; in experiment [6] (setting [10]) it was 89.7%. The Her2 level in experiment [2] is 102% (inactive). In addition, the differential viability (reversal) in experiment [6] (H69AR cells + 2 uM doxorubicin) was -16.9% (inactive). In addition, the inhibition was -1.35% (inactive) in experiment [7] and -9.18% (inactive) in experiment [8].
Consider `O=C(Nc1ccncc1)c1cncc(Br)c1`, for which the viability is 78% in experiment [1]; 78% (inactive) in experiment [3]; 114% (inactive) in experiment [4]; 100% (inactive) in experiment [5]; 96.4% in experiment [6] (setting [9]); 100% in experiment [6] (setting [10]). Moreover, the Her2 level in experiment [2] is 95.5% (inactive). Besides, the differential viability (reversal) in experiment [6] (H69AR cells + 2 uM doxorubicin) is 4.04% (inactive). The inhibition in experiment [7] was -2.57% (inactive); in experiment [8] it was 1.5% (inactive).
For the compound `CCc1ccccc1NC(=O)C(C#N)Cc1cccnc1` (stereo not given), the viability was 90% in experiment [1]; 90% (inactive) in experiment [3]; 97.4% (inactive) in experiment [4]; 94.6% (inactive) in experiment [5]; 96.3% in experiment [6] (setting [9]); 94.6% in experiment [6] (setting [10]). Also, the Her2 level in experiment [2] is 88.5% (inactive). For the same compound, the differential viability (reversal) in experiment [6] (H69AR cells + 2 uM doxorubicin) was -1.77% (inactive). The inhibition in experiment [7] was -2.57% (inactive); in experiment [8], -0.49% (inactive).
For the compound `CCC(C(=O)NC1CCCC1)N(Cc1ccco1)C(=O)Cn1nnc(-c2ccc(C)cc2)n1` (stereo not given), the viability in experiment [1] was 97.5%; in experiment [3], 97.5% (inactive); in experiment [4], 106% (inactive); in experiment [5] it was 92.3% (inactive); in experiment [6] (setting [9]), 94.2%; in experiment [6] (setting [10]), 92.3%. Further, the Her2 level in experiment [2] is 97% (inactive). Besides, the differential viability (reversal) in experiment [6] (H69AR cells + 2 uM doxorubicin) was -1.87% (inactive). Further, the inhibition in experiment [7] was -3.33% (inactive); in experiment [8], -3.44% (inactive).
With `O=C(O)c1[nH]c2ccc(Cl)cc2c1CC(=O)N1CCN(C(=O)c2ccco2)CC1`, the viability was 83.5% in experiment [1]; 83.5% (inactive) in experiment [3]; 108% (inactive) in experiment [4]; 95.8% (inactive) in experiment [5]; 90.5% in experiment [6] (setting [9]); 95.8% in experiment [6] (setting [10]). Besides, the Her2 level in experiment [2] was 112% (inactive). For the same compound, the differential viability (reversal) in experiment [6] (H69AR cells + 2 uM doxorubicin) was 5.25% (inactive). Also, the inhibition in experiment [7] is -4.34% (inactive); in experiment [8], -9.83% (inactive).
On to `COc1ccc(S(=O)(=O)Nc2ccc(F)c(F)c2)cc1Cl`, for which the viability was 74% in experiment [1]; 74% (inactive) in experiment [3]; 90.4% (inactive) in experiment [4]; 90.2% (inactive) in experiment [5]; 92.8% in experiment [6] (setting [9]); 90.2% in experiment [6] (setting [10]). Further, the Her2 level in experiment [2] was 82.5% (inactive). The differential viability (reversal) in experiment [6] (H69AR cells + 2 uM doxorubicin) is -2.64% (inactive). Also, the values for the inhibition in experiment [7] and in experiment [8] were -4.59% (inactive) and 4.26% (inactive), respectively.
Consider `O=C(O)c1cc(/C=N\O)ccc1OCc1ccccc1`, for which the viability is 114% in experiment [1]; 114% (inactive) in experiment [3]; 95.9% (inactive) in experiment [4]; 103% (inactive) in experiment [5]; 91.2% in experiment [6] (setting [9]); 103% in experiment [6] (setting [10]). Further, the Her2 level in experiment [2] was 106% (inactive). In addition, the differential viability (reversal) in experiment [6] (H69AR cells + 2 uM doxorubicin) is 11.7% (inactive). The inhibition in experiment [7] was -5.33% (inactive); in experiment [8] it was 1.29% (inactive).
For the compound `COc1ccc(OC)c(C2C(C(=O)Nc3cccnc3)=C(C)NC3=C2C(=O)CCC3)c1` (stereo not given), the viability in experiment [1] was 101%; in experiment [3], 101% (inactive); in experiment [4] it was 88.3% (inactive); in experiment [5] it was 98.4% (inactive); in experiment [6] (setting [9]), 83.3%; in experiment [6] (setting [10]), 98.4%. In experiment [2], the Her2 level was 81% (inactive). Moreover, the differential viability (reversal) in experiment [6] (H69AR cells + 2 uM doxorubicin) is 15.1% (inactive). Also, the inhibition in experiment [7] was -6.22% (inactive); in experiment [8] it was 1.8% (inactive).
As to `CCCCC(c1nnnn1C1CCCC1)N1CCN(C2CCCCC2)CC1` (stereo not given), the viability in experiment [1] was 81.5%; in experiment [3], 81.5% (inactive); in experiment [4], 106% (inactive); in experiment [5], 92.7% (inactive); in experiment [6] (setting [9]), 72.2%; in experiment [6] (setting [10]), 92.7%. Also, in experiment [2], the Her2 level is 74% (inactive). Also, the differential viability (reversal) in experiment [6] (H69AR cells + 2 uM doxorubicin) is 20.4% (inactive). Further, the inhibition was -6.62% (inactive) in experiment [7] and 1.83% (inactive) in experiment [8].
